For one assay, the species on record is Homo sapiens. Description: Selectivity ratio of IC50 for human full length SGLT1 to IC50 for human full length SGLT2. In a few lines: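 Ratio of IC50 at hSGLT1 to IC50 at hSGLT2, both from the [14C]methyl-α-D-glucopyranoside uptake assay in stably transfected NIH3T3 cells.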
The target in assay [1] is T1, Sodium/glucose cotransporter 1 (Homo sapiens, UniProt P13866).
T1 sequence (P13866 whole entry): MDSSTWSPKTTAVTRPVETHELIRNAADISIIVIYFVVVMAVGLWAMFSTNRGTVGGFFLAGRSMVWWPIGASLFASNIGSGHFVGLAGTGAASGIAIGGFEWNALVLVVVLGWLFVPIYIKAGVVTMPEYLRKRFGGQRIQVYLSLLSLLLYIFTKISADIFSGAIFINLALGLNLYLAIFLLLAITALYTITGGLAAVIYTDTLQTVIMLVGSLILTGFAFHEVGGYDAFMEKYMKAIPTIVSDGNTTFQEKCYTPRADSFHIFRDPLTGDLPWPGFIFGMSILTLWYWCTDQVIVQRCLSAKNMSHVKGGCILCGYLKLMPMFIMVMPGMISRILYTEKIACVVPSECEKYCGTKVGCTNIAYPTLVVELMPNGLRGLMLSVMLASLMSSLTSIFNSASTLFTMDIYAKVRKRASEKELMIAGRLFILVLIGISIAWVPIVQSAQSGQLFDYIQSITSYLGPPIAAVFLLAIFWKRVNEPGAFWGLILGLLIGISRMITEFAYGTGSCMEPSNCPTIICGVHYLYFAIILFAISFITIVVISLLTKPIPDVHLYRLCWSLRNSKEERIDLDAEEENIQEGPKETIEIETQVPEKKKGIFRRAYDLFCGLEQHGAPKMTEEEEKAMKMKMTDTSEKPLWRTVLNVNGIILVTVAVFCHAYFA
Description: Inhibition of human full length SGLT1 expressed in NIH3T3 cells measured after 1 hr in presence of [14C]-methyl-alpha -D-glucopyranoside by scintillation counter method. It counts as cell-based. In a few lines: (§1)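 Stable NIH3T3 lines from retroviral transduction of full-length hSGLT1 or hSGLT2 (pBABE-puro, 8 µg/mL polybrene, puromycin 2 µg/mL selection for 2 weeks). Cells plated 2 days ahead, 2 mmol/L sodium butyrate added day 2. Read by scintillation counting. Compound-free buffer served as negative control, sodium-free N-methyl-glucamine buffer as blank.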

Assay [2] addresses T2, Sodium/glucose cotransporter 2 (Homo sapiens, UniProt P31639).
T2 sequence (P31639 whole entry): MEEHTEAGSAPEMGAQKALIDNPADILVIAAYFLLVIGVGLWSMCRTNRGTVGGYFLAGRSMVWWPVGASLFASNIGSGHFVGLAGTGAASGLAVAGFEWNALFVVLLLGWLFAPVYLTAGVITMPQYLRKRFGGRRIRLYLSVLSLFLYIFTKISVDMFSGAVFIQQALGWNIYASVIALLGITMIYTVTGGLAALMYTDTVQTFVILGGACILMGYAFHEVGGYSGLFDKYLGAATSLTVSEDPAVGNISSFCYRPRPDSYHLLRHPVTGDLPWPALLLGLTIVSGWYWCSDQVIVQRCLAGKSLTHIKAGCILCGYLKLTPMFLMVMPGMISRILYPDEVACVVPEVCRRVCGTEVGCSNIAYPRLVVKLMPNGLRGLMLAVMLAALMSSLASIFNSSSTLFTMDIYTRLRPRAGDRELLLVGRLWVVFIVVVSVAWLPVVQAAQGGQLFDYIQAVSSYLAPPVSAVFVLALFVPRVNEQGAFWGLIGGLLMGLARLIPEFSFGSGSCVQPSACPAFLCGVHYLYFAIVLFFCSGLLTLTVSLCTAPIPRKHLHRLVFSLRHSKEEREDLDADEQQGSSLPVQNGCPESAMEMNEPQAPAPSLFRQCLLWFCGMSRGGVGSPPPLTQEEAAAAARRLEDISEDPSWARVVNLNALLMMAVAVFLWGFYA
Nature of the assay: Inhibition of human full length SGLT2 expressed in NIH3T3 cells measured after 1 hr in presence of [14C]-methyl-alpha -D-glucopyranoside by scintillation counter method. It counts as cell-based. In a few lines:
as §1

The IC50 is the midpoint of a concentration-inhibition curve. `C[C@H]1O[C@]2(OCc3cc(Cl)c(Cc4cc5ccccc5s4)cc32)[C@H](O)[C@@H](O)[C@@H]1O`: the Ratio IC50 in the assay listed under Homo sapiens was 81. For the same molecule, the IC50 in assay [1] was 2000 nM.
For the molecule `C[C@H]1O[C@]2(OCc3ccc(Cc4ccc(Cl)s4)cc32)[C@H](O)[C@@H](O)[C@@H]1O`, the IC50 in assay [2] was more than 100 nM.
On the same count and under the same terms, then `C[C@H]1O[C@]2(OCc3ccc(Cc4ccc(-c5ccc(F)cc5)s4)cc32)[C@H](O)[C@@H](O)[C@@H]1O`, with more than 100 nM.
Regarding `C[C@H]1O[C@]2(OCc3cc(Cl)c(Cc4ccc(C=O)s4)cc32)[C@H](O)[C@@H](O)[C@@H]1O`, the Ratio IC50 in the assay filed under Homo sapiens stood at 70. The IC50 was determined as 3600 nM in assay [1] and 51.3 nM in assay [2].
For `Cc1ccc(Cc2cc3c(cc2Cl)CO[C@]32O[C@H](C)[C@@H](O)[C@H](O)[C@H]2O)s1`, in that order: 46, 400 nM and 8.5 nM.
For the molecule `CCOc1ccc(Cc2ccc3c(c2)[C@]2(OC3)O[C@H](C)[C@@H](O)[C@H](O)[C@H]2O)cc1`, the IC50 in assay [2] is more than 100 nM.
Consider `CCOCCc1ccc(Cc2cc3c(cc2Cl)CO[C@]32O[C@H](C)[C@@H](O)[C@H](O)[C@H]2O)s1`, for which the Ratio IC50 in the assay filed under Homo sapiens turned out to be 71. Moreover, the figures for the IC50 in assay [1] and in assay [2] were 4800 nM and 67.5 nM, respectively.
For `C[C@H]1O[C@]2(OCc3cc(Cl)c(Cc4ccc(CO)s4)cc32)[C@H](O)[C@@H](O)[C@@H]1O` the same measures were 47, 2200 nM and 47.2 nM.
Turning to `CCc1ccc(Cc2ccc3c(c2)[C@]2(OC3)O[C@H](C)[C@@H](O)[C@H](O)[C@H]2O)s1`, in assay [2], the IC50 was more than 100 nM.
The same measure, in the same setting: then `C[C@H]1O[C@]2(OCc3ccc(Cc4cc5ccccc5o4)cc32)[C@H](O)[C@@H](O)[C@@H]1O`, with more than 100 nM.
`COCCc1ccc(Cc2cc3c(cc2Cl)CO[C@]32O[C@H](C)[C@@H](O)[C@H](O)[C@H]2O)s1`: in the assay listed under Homo sapiens, the Ratio IC50 was found to be 68. Also, the IC50 in assay [1] is 4700 nM; in assay [2] it was 69.4 nM.
In the case of `CCCc1ccc(Cc2ccc3c(c2)[C@]2(OC3)O[C@H](C)[C@@H](O)[C@H](O)[C@H]2O)s1`, the half-inhibitory concentration (IC50) in assay [2] is more than 100 nM.
Consider `C[C@H]1O[C@]2(OCc3ccc(Cc4ccc5ccccc5c4)cc32)[C@H](O)[C@@H](O)[C@@H]1O`, for which, in assay [2], the IC50 is more than 100 nM.
Still for that read-out and setting: then `Cc1ccc(Cc2ccc3c(c2)[C@]2(OC3)O[C@H](C)[C@@H](O)[C@H](O)[C@H]2O)s1`, with more than 100 nM.
On to `CCc1ccc(Cc2ccc3c(c2)[C@]2(OC3)O[C@H](C)[C@@H](O)[C@H](O)[C@H]2O)cc1`, for which, in the assay filed under Homo sapiens, the Ratio IC50 came to 351.
Turning to `CCCc1ccc(Cc2ccc3c(c2)[C@]2(OC3)O[C@H](C)[C@@H](O)[C@H](O)[C@H]2O)cc1`, the IC50 in assay [2] is more than 100 nM.
In the case of `CCc1ccc(Cc2cc3c(cc2F)CO[C@]32O[C@H](C)[C@@H](O)[C@H](O)[C@H]2O)s1`, in the assay listed under Homo sapiens, the Ratio IC50 was 988. Moreover, the IC50 in assay [2] came to 26.2 nM.
For the molecule `CCc1ccc(Cc2cc3c(cc2Cl)CO[C@]32O[C@H](C)[C@@H](O)[C@H](O)[C@H]2O)cc1`, the Ratio IC50 in the assay filed under Homo sapiens was found to be 13. The IC50 in assay [1] was 400 nM.
Regarding `C[C@H]1O[C@]2(OCc3ccc(Cc4ccc(-c5ccccc5)s4)cc32)[C@H](O)[C@@H](O)[C@@H]1O`, in assay [2], the IC50 was more than 100 nM.
On the same count and under the same terms, to `C[C@H]1O[C@]2(OCc3ccc(Cc4cc5ccccc5s4)cc32)[C@H](O)[C@@H](O)[C@@H]1O` belongs more than 100 nM.
On the same count and under the same terms, to `CC(C)c1ccc(Cc2ccc3c(c2)[C@]2(OC3)O[C@H](C)[C@@H](O)[C@H](O)[C@H]2O)cc1` belongs more than 100 nM; to `COc1ccc(Cc2ccc3c(c2)[C@]2(OC3)O[C@H](C)[C@@H](O)[C@H](O)[C@H]2O)cc1`, more than 100 nM; to `C[C@H]1O[C@]2(OCc3ccc(Cc4ccc(-c5ccccn5)s4)cc32)[C@H](O)[C@@H](O)[C@@H]1O`, more than 100 nM.
On the same count and under the same terms, to `C[C@H]1O[C@]2(OCc3cc(Cl)c(Cc4ccc(-c5ccc(F)cc5)s4)cc32)[C@H](O)[C@@H](O)[C@@H]1O` belongs more than 100 nM.
On to `Cc1ccc(Cc2ccc3c(c2)[C@]2(OC3)O[C@H](C)[C@@H](O)[C@H](O)[C@H]2O)cc1`, for which the IC50 in assay [2] is more than 100 nM.
